Activity calls are given as the source filed them. No cut-off for these calls is given here.
Experiments:
[1] = Increase in insulin secretion in Sprague-Dawley rat pancreas assessed per Langerhans islet; format: functional
Summary of the method: (§1)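 Islets from male Sprague-Dawley rats (360–390 g) are digested with collagenase XI (2.5 mg/ml, HBSS, 35 min, 37 °C), purified on a Histopaque gradient and handpicked. They are pre-incubated 60 min at 37 °C, 5% CO2, in KRB with 8.3 mM glucose. Medium insulin is measured by ELISA in pg/islet/h (n = 6–12) against untreated basal.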

[2] = Increase in insulin secretion in Sprague-Dawley rat pancreas at 75 uM assessed per Langerhans islet; format: functional; summary of the method: as §1
Rattus norvegicus = species on record: Rattus norvegicus; test: Increase in insulin secretion in Sprague-Dawley rat pancreatic Langerhans islets below 25 uM; format: functional; summary of the method: as §1
[3] = Lactone formation at pH 1 after 1 hr; settings: buffer, pH 1, 1 h
[4] = Lactone formation at pH 1 after 4 hrs; settings: buffer, pH 1, 4 h
[5] = Increase in insulin secretion in Sprague-Dawley rat pancreatic Langerhans islets at 200 uM; format: functional; summary of the method: as §1
[6] = Increase in insulin secretion in Sprague-Dawley rat pancreatic Langerhans islets at 25 uM; format: functional; summary of the method: as §1

Row | Lactone formation [3] | Lactone formation [4] | SMILES | Activity [1] | Activity [2] | Activity (Rattus norvegicus) | Activity [5] | Activity [6]
1 | – | – | C[C@@H]([C@H](C)O)[C@@H]1NC(=O)NC1=O | 100 pg/h | – | – | – | –
2 | 10% | 32% | C[C@@H]([C@H](C)O)[C@H](N)C(=O)O | 45 pg/h | 100 pg/h | inactive | – | –
3 | – | – | CCOc1cc(CC(=O)N[C@@H](CC(C)C)c2ccccc2N2CCCCC2)ccc1C(=O)O [REPAGLINIDE] | 100 pg/h | – | – | 100% | –
4 | – | – | C[C@@H]([C@H](C)O)[C@H]1NC(=O)NC1=O | 100 pg/h | – | – | – | 120%
